Test results: publication PMC9883262 (Molecular Metabolism, 2023)

System: MMP-9 secreted by MCF-7 cells
Test: Gelatin zymography MMP-9 secretion, MCF-7
Type: cell-based
Conditions: 80 nM PMA, serum-free medium, MCF-7, vs basal (MMP-9 not detectable)
Outline: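 Cells attached overnight, then treated 24 or 48 h with test compound or DMSO vehicle in serum-free medium. Conditioned medium was acetone-precipitated (4 volumes, −20 °C, 2 h), and pellets were taken up in non-reducing SDS buffer. Samples were run on a 7.5% gel with 1 mg/mL gelatin, washed in Triton X-100/CaCl2/ZnCl2, incubated overnight at 37 °C, and Coomassie-stained. Mean ± SD of three independent experiments.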

Q: How did the “secreted MMP-9 level, PMA stimulation” value turn out when `CCCCCCCCCCCCCC(=O)O[C@@H]1[C@@H](C)[C@@]2(O)[C@@H](C=C(CO)C[C@]3(O)C(=O)C(C)=C[C@@H]23)[C@@H]2C(C)(C)[C@]12OC(C)=O` [PMA, phorbol 12-myristate 13-acetate] was run?
A: The value was “drastically increased”.
